Source: PubChem BioAssay (Broad Institute)
GASC1 inh: inhibitors of human demethylase GASC-1 KDM4C; Q9H3R0; GST-KDM4C 2-372, H3K9me3 peptide, LANCE TR-FRET; 96,000 tested, 0.15% active; AID 720574; inhibition, % at 12.5 µM;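 active means mean replicate inhibition above about 25%, with at least 55% of replicates also reaching it, limit read from the data, passing the limit was not always enough; inconclusive means only one of those two conditions met; inactive means neither condition met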
Target sequence (Q9H3R0 2-372 limits assumed): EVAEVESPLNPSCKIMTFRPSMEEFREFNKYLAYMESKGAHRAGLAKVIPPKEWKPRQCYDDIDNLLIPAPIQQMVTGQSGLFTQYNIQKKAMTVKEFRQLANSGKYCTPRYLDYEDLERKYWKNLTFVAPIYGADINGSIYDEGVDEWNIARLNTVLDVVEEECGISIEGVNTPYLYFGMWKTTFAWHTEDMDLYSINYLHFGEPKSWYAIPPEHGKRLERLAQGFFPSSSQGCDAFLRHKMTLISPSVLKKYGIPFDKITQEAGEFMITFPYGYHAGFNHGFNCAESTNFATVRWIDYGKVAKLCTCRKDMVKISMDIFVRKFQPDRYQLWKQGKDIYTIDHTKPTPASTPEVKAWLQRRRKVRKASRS
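Material: GST-tagged GASC-1 (JMJD2C) catalytic fragment, aa 2-372 / Quantity: enzyme final amount 10 nM / Medium: HEPES buffer, pH 7.5, plus ascorbate / Doses: one test concentration per compound / Incubation: 30 min reaction, 60 min detection, RT / Measured by: LANCE TR-FRET / Read-out: inhibition from TR-FRET ratio decrease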
IDH1 mut inh: inhibitors of human IDH1 R132H. O75874. IDH1 R132H reductase, diaphorase/resazurin fluorescence, 60 min. inhibition, % at 10 µM. 70,000 tested, 0.18% active; in the data active means inhibition above about 34%; inconclusive means no clear call, values can overlap the other calls; inactive means below about 11%;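 further: 0% = DMSO and 100% = no enzyme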
T cruzi growth-1: inhibitors of T. cruzi proliferation; T. cruzi beta-gal in NIH3T3, GalScreen luminescence, 90 h; inhibition, % at 8.34 µM; 77,000 tested, 5.9% active; AID 624255;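 active means mean inhibition above about 93%, with at least 55% of replicates each passing it, limit read from the data, passing the limit was not always enough; inconclusive means only one of those two conditions holds; inactive means neither condition holds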
T cruzi growth-2: Trypanosoma cruzi proliferation inhibition. 5,600 tested, 72% active. inhibition, % at 8.35 µM. shares compounds with T cruzi growth-1. T. cruzi beta-gal in NIH3T3, GalScreen luminescence, 90 h. AID 651739;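 active means mean replicate inhibition above about 95% and at least 55% of replicates individually reaching it, limit read from the data; inconclusive means only one of the two criteria is met; inactive means neither criterion is met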
T cruzi growth-3: inhibitors of T. cruzi proliferation; AID 651740; T. cruzi beta-gal in NIH3T3, GalScreen luminescence, 90 h; shares compounds with T cruzi growth-1; 5,600 tested, 21% active; inhibition, % at 2.09 µM;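 active means mean inhibition above about 95%, with at least 55% of replicates also reaching it, limit read from the data; inconclusive means meets just one of the two conditions; inactive means meets neither condition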;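 further: plate controls were neutral control median for no effect and positive control median for full effect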
NIH3T3 tox: NIH/3T3 (mouse) viability loss | shares compounds with T cruzi growth-1 | 5,600 tested, 14% active | NIH/3T3 viability, CellTiter-Glo ATP luminescence, 90 h | cytotoxicity (signal decrease), % at 8.35 µM;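 active means mean signal decrease across replicates above about 35% based on untreated-well scatter, with enough replicates individually passing, limit read from the data; inconclusive means no rule stated though some were filed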;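 further: 0% = median of neutral control wells and 100% = median of positive control wells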
3T3 cytotox 2: NIH/3T3 (mouse) viability loss | shares compounds with T cruzi growth-1 | NIH/3T3 viability, CellTiter-Glo ATP luminescence, 90 h | inhibition, % at 24.9 µM | 5,600 tested, 56% active;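 active means mean loss of cell viability signal at or above a set limit, and enough replicates individually reaching it; inconclusive means meets only the mean limit or only the replicate share; inactive means meets neither condition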;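 further: 0% = median of neutral control wells and 100% = median of positive control wells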
An asterisk follows results filed as active. The full list was thinned out, with hits kept by preference.

CN(C)CCCNc1ncnc(N)c1[N+](=O)[O-] was read as IDH1 mut inh 0.3.
`C[C@@H]1CCCCO[C@@H](CN(C)C(=O)C2CCCCC2)[C@@H](C)CN([C@@H](C)CO)C(=O)c2cc(NC(=O)Nc3ccc(C(F)(F)F)cc3)ccc2O1` gave GASC1 inh -0.2, T cruzi growth-1 120.2*, T cruzi growth-2 95.9*, T cruzi growth-3 116.9*, NIH3T3 tox 38.1* and 3T3 cytotox 2 64.1*.
For COc1ccc(CN(C)C[C@@H]2Oc3ccc(NS(=O)(=O)c4ccc(OC)cc4)cc3CC(=O)N([C@H](C)CO)C[C@H]2C)cc1 the results were GASC1 inh -0.5, IDH1 mut inh -1.9, T cruzi growth-1 104.5*, T cruzi growth-2 103.4*, T cruzi growth-3 80.7, NIH3T3 tox 5.7 and 3T3 cytotox 2 20.5.
Screening C[C@@H]1CCCCO[C@H](CN(C)S(C)(=O)=O)[C@H](C)CN([C@@H](C)CO)C(=O)c2cc(N(C)C)ccc2O1 returned GASC1 inh 9.3, IDH1 mut inh -1.1, T cruzi growth-1 108.0*, T cruzi growth-2 51.9, T cruzi growth-3 -12.7, NIH3T3 tox -32.7 and 3T3 cytotox 2 -31.4.
COc1cccc(-c2ccc3c(c2)[C@@H]2[C@@H](CCN2C(=O)C2CCOCC2)[C@H](CO)N3)c1 was read as GASC1 inh -0.3, T cruzi growth-1 110.5*, T cruzi growth-2 90.3, T cruzi growth-3 52.0, NIH3T3 tox -14.9 and 3T3 cytotox 2 -5.8.
Screening Cc1ccccc1NC(=O)CC(C(=O)O)N1CCOCC1 (stereo not given) returned IDH1 mut inh -0.4.
Cc1ccc(NC(=O)CN(c2ccc(Cl)c(C(F)(F)F)c2)S(C)(=O)=O)cc1 was read as IDH1 mut inh 6.0.
Screening NC(=O)CSc1nnc(Cc2ccccc2)n1-c1ccccc1 returned IDH1 mut inh -0.5.
Screening COc1ccc(NC(=O)Nc2ccc3c(c2)C(=O)N([C@@H](C)CO)C[C@@H](C)[C@@H](CN(C)C)OCCCC[C@H](C)O3)cc1 returned GASC1 inh -1.8, IDH1 mut inh 2.7 and T cruzi growth-1 27.3.
For Cc1ccc(NC(=O)CC2NC3CCCCC3NC2=O)cc1C (stereo not given) the results were IDH1 mut inh 0.2.
`CC(C)CC#Cc1ccc2c(c1)O[C@@H](CN(C)C(=O)Cc1ccncc1)[C@H](C)CN([C@H](C)CO)S2(=O)=O` gave GASC1 inh -1.7, IDH1 mut inh 0.7 and T cruzi growth-1 73.1.
`O=C(CCCCC(=O)N/N=C/c1cccnc1Br)NO` gave IDH1 mut inh 0.0.
COc1ccc(I)cc1C(Nc1cc(C)ccn1)c1ccc2cccnc2c1O (stereo not given) was read as IDH1 mut inh 0.0.
Screening OC[C@@H]1[C@H](c2ccc(C3=CCCC3)cc2)[C@@H]2CN(CCC(F)(F)F)CCCCN12 returned T cruzi growth-1 104.2*, T cruzi growth-2 inconclusive, T cruzi growth-3 48.5, NIH3T3 tox 21.2 and 3T3 cytotox 2 104.7*.
Screening C[C@@H]1CN([C@@H](C)CO)S(=O)(=O)c2ccc(-c3ccncc3)cc2O[C@H]1CN(C)C(=O)c1ccc2c(c1)OCO2 returned GASC1 inh -0.5, IDH1 mut inh 1.0, T cruzi growth-1 106.1*, T cruzi growth-2 99.1*, T cruzi growth-3 80.9, NIH3T3 tox 3.4 and 3T3 cytotox 2 17.0.
Screening COc1ccc(CN(C)C[C@@H]2OCCCC[C@H](C)Oc3ccc(NC(=O)Nc4cccc5ccccc45)cc3C(=O)N([C@@H](C)CO)C[C@@H]2C)cc1 returned GASC1 inh -1.5, IDH1 mut inh -5.7, T cruzi growth-1 inconclusive, T cruzi growth-2 102.8*, T cruzi growth-3 95.8*, NIH3T3 tox 24.6 and 3T3 cytotox 2 102.8*.
`C[C@@H]1CN([C@H](C)CO)C(=O)Cc2cc(N(C)C)ccc2O[C@H]1CN(C)Cc1ccc2c(c1)OCO2` gave GASC1 inh 2.6, IDH1 mut inh -0.9 and T cruzi growth-1 42.1.
`COC(=O)c1c(C)ncc2c1COC(C)OC2` (stereo not given) gave IDH1 mut inh 0.3.
For CCN(CC(=O)Nc1ccc(C(F)(F)F)cc1)S(=O)(=O)c1ccc2ccccc2c1 the results were IDH1 mut inh -0.1.
